# Screening data (PubChem BioAssay)
# MBD2 DNA inh: MBD2-methylated oligo binding inhibition; inhibition, % at 4.4 µM; TR-FRET, MBD2 binding to methylated oligonucleotide; Q9UBB5; 0.31% of 370,000 active; AID 686964; in the data active = inhibition above about 13%
# TDP2 absorb: blocks human TDP2 phosphodiesterase activity; inhibition, % at 12.8 µM; recombinant TDP2, T5PNP hydrolysis, p-nitrophenol absorbance 415 nm; 0.34% of 370,000 active;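 active = inhibition above the mean of all tested compounds plus 3 SD, set per campaign, cut at about 25% in these data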;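 also: 0% = DMSO with enzyme and 100% = buffer with substrate but no TDP2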
#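 Evaluation: % inhibition relative to enzyme-containing and enzyme-free wells. Material: recombinant human TDP2. Benchmarks: enzyme-free and DMSO wells. Timing: enzyme reaction with compound for 2 h at 37 °C. Compound dosing: 12.8 µM only. Measured by: p-Nitrophenol epi absorbance. Reagent: T5PNP substrate at 5 mM, a TopII-DNA adduct mimic. Replication: single well per compound.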
# LEDGF integ inh: blocks HIV-1 LEDGF/p75-dependent DNA integration | inhibition, % at 3.7 µM | TR-FRET IN-LEDGF/p75 DNA integration, Eu/Cy5 | 0.64% of 370,000 active;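 active = inhibition above the screen-wide mean plus 3 SD, cut at about 13% in these data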;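 also: signal is the Cy5 over europium emission ratio at 671 and 618 nm; 0% = plate median of compound wells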
# Rin1 Abl inh: human Rin1-Abl interaction inhibition | P00519+Q13671 | TR-FRET Rin1/Abl binding, biochemical | inhibition, % at 7.35 µM | 0.4% of 360,000 active | AID 588664; in the data active = inhibition above about 5%, passing the limit was not always enough
# UHRF1 binding: human UHRF1 methylated DNA binding inhibitors. 0.75% of 370,000 active. Q96T88. AID 687016. inhibition, % at 4.4 µM. UHRF1 binding to methylated oligo, TR-FRET; in the data active = inhibition above about 21%;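 also: UHRF1 SRA domain binding a hemimethylated CpG hairpin DNA probe; 0% = median of test compound wells and 100% = reference inhibitor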
# Target sequence (Q96T88 whole entry, looked up, the tested form may be a part): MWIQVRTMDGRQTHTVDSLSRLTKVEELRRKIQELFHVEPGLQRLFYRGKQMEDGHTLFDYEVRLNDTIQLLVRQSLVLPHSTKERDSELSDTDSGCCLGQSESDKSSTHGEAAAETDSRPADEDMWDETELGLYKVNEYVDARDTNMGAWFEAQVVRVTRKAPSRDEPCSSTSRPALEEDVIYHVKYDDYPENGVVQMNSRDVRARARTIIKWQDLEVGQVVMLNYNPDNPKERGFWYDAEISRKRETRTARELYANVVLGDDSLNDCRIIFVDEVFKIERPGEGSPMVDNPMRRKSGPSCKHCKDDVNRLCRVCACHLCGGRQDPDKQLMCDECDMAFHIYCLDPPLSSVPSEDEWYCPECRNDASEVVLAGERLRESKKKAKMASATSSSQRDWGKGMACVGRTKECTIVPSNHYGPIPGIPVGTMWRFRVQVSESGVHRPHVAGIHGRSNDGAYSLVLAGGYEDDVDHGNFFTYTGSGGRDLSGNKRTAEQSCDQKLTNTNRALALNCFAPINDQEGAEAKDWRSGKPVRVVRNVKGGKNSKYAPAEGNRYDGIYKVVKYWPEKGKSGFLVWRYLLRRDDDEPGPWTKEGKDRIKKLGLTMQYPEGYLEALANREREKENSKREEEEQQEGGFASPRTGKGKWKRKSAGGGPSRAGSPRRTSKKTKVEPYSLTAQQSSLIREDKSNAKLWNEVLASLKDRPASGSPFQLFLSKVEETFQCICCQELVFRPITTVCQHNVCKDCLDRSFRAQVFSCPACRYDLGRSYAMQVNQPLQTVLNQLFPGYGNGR
# Rin1 Abl conf: Rin1-Abl interaction inhibition confirmation; shares compounds with Rin1 Abl inh; TR-FRET Rin1-Abl binding, purified proteins; inhibition, % at 7.35 µM; 49% of 1,300 active; in the data active = inhibition above about 6.5%
# GFP quench-1: quenches GFP fluorescence, counter-screen for Rin1-Abl inhibitors; 8.5% of 1,300 active; inhibition, % at 6.75 µM; inhibitors/quenchers counterscreen; AID 602125; shares compounds with Rin1 Abl inh; in the data active = inhibition above about 6.5%;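 also: ABL1-eGFP fusion protein alone without its partner RIN1-SBP; 0% = protein with vehicle and 100% = wells lacking protein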
# GFP quench DR: quenches GFP in dose response, Rin1-Abl counter-screen; GFP fluorescence interference/quenching counterscreen; IC50, µM; shares compounds with Rin1 Abl inh; 230 tested, under 10 active;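 also: ABL1-eGFP fusion protein alone without its RIN1 binding partner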
# GFP quench-2: counter-screen for Rin1-Abl interaction inhibitors: GFP fluorescence quenching. shares compounds with Rin1 Abl inh. GFP fluorescence quenching counterscreen, biochemical. IC50, µM. 25 tested, under 10 active
# An asterisk follows results filed as active; nt = no result shown. Rows were chosen to be rich in hits. Some 1.9% of all compounds tested hit in one or more screens of this group. Unless noted, no rule for the calls is given here.
SMILES,MBD2 DNA inh,TDP2 absorb,LEDGF integ inh,Rin1 Abl inh,UHRF1 binding,Rin1 Abl conf,GFP quench-1,others
O=[N+]([O-])c1ccc(Cl)c([N+](=O)[O-])c1,3,-5,3,-5,-1,nt,nt,
O=c1[nH]c2ccccc2n1C1CCN(C(CCc2ccccc2)c2nnnn2Cc2ccccc2)CC1 (configuration not stated),1,0,-1,1,1,nt,nt,
N#CCCn1cc(C(=O)Nc2ccccc2Cl)c(-c2ccc(F)cc2)n1,-4,-3,6,0,-3,nt,nt,
CC(C)(C)n1nnnc1C(CCc1ccccc1)N1CCC(n2c(=O)[nH]c3ccccc32)CC1 (configuration not stated),-6,11,-1,17*,0,11*,-1,
NC(=O)c1cn(C2CCCCC2)c2ccccc2c1=O,1,5,2,10*,1,11*,0,
CCN(C(=O)COC(=O)c1cn(C)c2ccccc12)c1ccc(F)cc1,6,7,7,0,22*,nt,nt,
O=c1[nH]c2ccccc2n1C1CCN(C(CCc2ccccc2)c2nnnn2C2CCCCC2)CC1 (configuration not stated),-4,2,-3,27*,-1,14*,0,
C=CCNC(=O)c1c(N)n(CCN2CCOCC2)c2nc3ccccc3nc12,-1,-9,-2,-1,-7,nt,nt,
O=[N+]([O-])c1ccc(OP(=O)(O)Oc2ccc([N+](=O)[O-])cc2)cc1,1,0,-4,-1,-1,nt,nt,
CCOC(=O)[C@]12Cc3cc(OC)ccc3[C@H]1N(CC(=O)OC)C(=O)c1ccccc12,8,-6,9,nt,24*,nt,nt,
Brc1ccc2c(c1)-n1nncc1CNC2,1,-13,5,nt,35*,nt,nt,
CCOC(=O)N1CCC(NC(=O)CCc2nc(C3=CCN(C)CC3)no2)CC1,7,-3,8,70*,-3,50*,0,GFP quench DR=>68;GFP quench-2=>68
CCCN1CCc2cccc3c2[C@H]1Cc1ccc(O)c(O)c1-3,nt,nt,nt,12*,nt,6,8.6*,
COc1cc(OC)cc(-n2nc(C(=O)N3CCC4(CC3)OCCO4)c3ccccc3c2=O)c1,-3,7,6,2,0,nt,nt,
CSCCC(c1nnnn1C1CCCC1)N1CCC(n2c(=O)[nH]c3ccccc32)CC1 (configuration not stated),-3,-16,4,19*,1,20*,-2,GFP quench DR=>68
CSCCC(c1nnnn1C1CCCCC1)N1CCC(n2c(=O)[nH]c3ccccc32)CC1 (configuration not stated),-3,-21,7,53*,0,44*,-2,GFP quench DR=>68
COC(=O)C1=C(c2ccc(OC)c(OC)c2)C[C@@H]2CC[C@H]1N2C(=O)NCc1cc(C)oc1C(F)(F)F,0,-3,2,-5,1,nt,nt,
CN(C(=O)Oc1ccc(Cl)c2cccnc12)c1ccccc1,7,0,2,2,21*,nt,nt,
COc1ccc(-n2c(O)c(C(C)=NCC3CCCO3)c(=O)[nH]c2=O)cc1 (configuration not stated),3,-2,-5,-2,4,nt,nt,
NC(=O)c1c(NC(=O)c2ccc(S(=O)(=O)N(CCCl)CCCl)cc2)sc2c1CCCCC2,nt,nt,nt,-2,nt,nt,nt,
CC(C)COC(=O)N1Cc2ccccc2-n2nncc2C1,0,-9,5,-2,-2,nt,nt,
Cc1ccc(/C=C2\C(=O)NC(=S)N(c3cccc(F)c3)C2=O)o1,6,13,4,2,3,nt,nt,
CC1CCCCN1Cc1c[nH]c2ccccc12 (configuration not stated),-2,1,-3,-1,0,nt,nt,
